Values belong to the molecule of their own block, whether it stands above or below them.
Key:
Assay type in all cases: organism-based
[1] = molecular target: T1, Angiotensin-converting enzyme (Rattus norvegicus) (UniProt P47820); assay: Compound was tested for plasma inhibition of Angiotensin I converting enzyme activity in the conscious rat. Expressed as Inhibition of AI pressor response at 6 hr at a dose of 12 mg/kg po; set-up: dose 12 mg/kg
T1 sequence (whole entry): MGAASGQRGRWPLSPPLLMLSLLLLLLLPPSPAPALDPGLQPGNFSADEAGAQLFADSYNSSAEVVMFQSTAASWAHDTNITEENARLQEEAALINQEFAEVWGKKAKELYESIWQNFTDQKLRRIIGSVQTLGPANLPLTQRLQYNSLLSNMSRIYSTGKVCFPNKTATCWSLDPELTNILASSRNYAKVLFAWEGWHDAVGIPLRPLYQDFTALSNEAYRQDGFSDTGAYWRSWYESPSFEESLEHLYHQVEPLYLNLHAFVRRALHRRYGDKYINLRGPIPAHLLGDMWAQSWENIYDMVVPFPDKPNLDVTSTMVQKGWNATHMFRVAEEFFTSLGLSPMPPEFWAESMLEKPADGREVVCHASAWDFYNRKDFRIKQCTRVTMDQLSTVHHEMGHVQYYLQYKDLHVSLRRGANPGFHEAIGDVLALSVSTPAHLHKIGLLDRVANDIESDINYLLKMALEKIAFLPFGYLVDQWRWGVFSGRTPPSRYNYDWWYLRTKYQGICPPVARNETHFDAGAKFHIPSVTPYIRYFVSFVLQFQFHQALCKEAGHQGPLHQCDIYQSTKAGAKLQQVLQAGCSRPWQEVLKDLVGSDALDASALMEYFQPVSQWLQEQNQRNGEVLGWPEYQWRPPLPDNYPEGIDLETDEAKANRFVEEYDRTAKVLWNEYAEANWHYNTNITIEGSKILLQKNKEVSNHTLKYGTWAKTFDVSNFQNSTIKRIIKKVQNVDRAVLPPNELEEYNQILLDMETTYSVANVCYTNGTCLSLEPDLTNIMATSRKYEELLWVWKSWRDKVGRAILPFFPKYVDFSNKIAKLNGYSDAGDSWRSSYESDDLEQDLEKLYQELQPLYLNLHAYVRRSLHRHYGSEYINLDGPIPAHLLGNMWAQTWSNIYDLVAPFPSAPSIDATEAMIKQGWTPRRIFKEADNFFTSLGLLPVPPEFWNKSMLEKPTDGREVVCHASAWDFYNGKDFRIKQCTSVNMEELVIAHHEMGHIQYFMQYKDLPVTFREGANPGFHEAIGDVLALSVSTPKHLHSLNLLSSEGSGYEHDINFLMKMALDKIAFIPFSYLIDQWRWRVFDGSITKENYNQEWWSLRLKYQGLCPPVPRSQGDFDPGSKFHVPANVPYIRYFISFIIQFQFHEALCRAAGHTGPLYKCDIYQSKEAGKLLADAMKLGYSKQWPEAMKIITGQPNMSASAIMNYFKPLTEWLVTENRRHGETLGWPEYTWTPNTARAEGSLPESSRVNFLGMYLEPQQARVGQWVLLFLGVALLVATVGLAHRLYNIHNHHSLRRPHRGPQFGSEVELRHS
Procedure, shortened: (§1)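 Male conscious normotensive Sprague-Dawley rats (275-390 g), prepared under methohexital sodium (75 mg/kg ip) with femoral arterial and venous catheters. The next day, pressor responses to three angiotensin-I challenges (300 ng/kg iv) were recorded. Compound was then given orally and angiotensin-I challenges were repeated at set times. Percent inhibition is relative to the mean of the three baseline responses.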

[2] = molecular target: T1, Angiotensin-converting enzyme (Rattus norvegicus); assay: Compound was tested for plasma inhibition of Angiotensin I converting enzyme activity in the conscious rat. Expressed as Inhibition of AI pressor response at 4 hr at a dose of 12 mg/kg po; set-up: dose 12 mg/kg
Procedure, shortened: (§2)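 Male conscious normotensive Sprague-Dawley rats (275-390 g), given femoral arterial and venous catheters under methohexital sodium (75 mg/kg ip) anesthesia. Next day, pressor responses to three angiotensin-I challenges (300 ng/kg iv) recorded by direct arterial pressure. Compound then dosed orally, and AI challenge repeated at set times. Each post-dose response compared with the mean of the three baseline responses, giving % inhibition.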

[3] = molecular target: T1, Angiotensin-converting enzyme (Rattus norvegicus); assay: Compound was tested for plasma inhibition of Angiotensin I converting enzyme activity in the conscious rat. Expressed as Inhibition of AI pressor response at 2 hr at a dose of 12 mg/kg po; set-up: dose 12 mg/kg; procedure, shortened: as §2
[4] = molecular target: T1, Angiotensin-converting enzyme (Rattus norvegicus); assay: Compound was tested for plasma inhibition of Angiotensin I converting enzyme activity in the conscious rat. Expressed as Inhibition of AI pressor response at 1 hr at a dose of 12 mg/kg po; set-up: dose 12 mg/kg; procedure, shortened: as §2
[5] = molecular target: T1, Angiotensin-converting enzyme (Rattus norvegicus); assay: Compound was tested for plasma inhibition of Angiotensin I converting enzyme activity in the conscious rat. Expressed as Inhibition of AI pressor response at 1 hr at a dose of 12.5 mg/kg po; set-up: dose 12.5 mg/kg; procedure, shortened: as §2
[6] = molecular target: T1, Angiotensin-converting enzyme (Rattus norvegicus); assay: Compound was tested for plasma inhibition of Angiotensin I converting enzyme activity in the conscious rat. Expressed as Inhibition of AI pressor response at 2 hr at a dose of 12.5 mg/kg po; set-up: dose 12.5 mg/kg; procedure, shortened: as §2
[7] = molecular target: T1, Angiotensin-converting enzyme (Rattus norvegicus); assay: Compound was tested for plasma inhibition of Angiotensin I converting enzyme activity in the conscious rat. Expressed as Inhibition of AI pressor response at 4 hr at a dose of 12.5 mg/kg po; set-up: dose 12.5 mg/kg; procedure, shortened: as §2
[8] = molecular target: T1, Angiotensin-converting enzyme (Rattus norvegicus); assay: Compound was tested for plasma inhibition of Angiotensin I converting enzyme activity in the conscious rat. Expressed as Inhibition of AI pressor response at 6 hr at a dose of 12.5 mg/kg po; set-up: dose 12.5 mg/kg; procedure, shortened: as §1
[9] = molecular target: T1, Angiotensin-converting enzyme (Rattus norvegicus); assay: Compound was tested for plasma inhibition of Angiotensin I converting enzyme activity in the conscious rat. Expressed as Inhibition of AI pressor response at 2 hr at a dose of 12.8 mg/kg po; set-up: dose 12.8 mg/kg; procedure, shortened: as §2
[10] = molecular target: T1, Angiotensin-converting enzyme (Rattus norvegicus); assay: Compound was tested for plasma inhibition of Angiotensin I converting enzyme activity in the conscious rat. Expressed as Inhibition of AI pressor response at 6 hr at a dose of 12.8 mg/kg po; set-up: dose 12.8 mg/kg; procedure, shortened: as §1
[11] = molecular target: T1, Angiotensin-converting enzyme (Rattus norvegicus); assay: Compound was tested for plasma inhibition of Angiotensin I converting enzyme activity in the conscious rat. Expressed as Inhibition of AI pressor response at 1 hr at a dose of 12.8 mg/kg po; set-up: dose 12.8 mg/kg; procedure, shortened: as §2
[12] = molecular target: T1, Angiotensin-converting enzyme (Rattus norvegicus); assay: Compound was tested for plasma inhibition of Angiotensin I converting enzymeb activity in the conscious rat. Expressed as Inhibition of AI pressor response at 4 hr at a dose of 12.8 mg/kg po; set-up: dose 12.8 mg/kg; procedure, shortened: as §1
[13] = molecular target: T1, Angiotensin-converting enzyme (Rattus norvegicus); assay: Compound was tested for plasma inhibition of Angiotensin I converting enzyme activity in the conscious rat. Expressed as Inhibition of AI pressor response at 1 hr at a dose of 13.3 mg/kg po; set-up: dose 13.3 mg/kg; procedure, shortened: as §2
[14] = molecular target: T1, Angiotensin-converting enzyme (Rattus norvegicus); assay: Compound was tested for plasma inhibition of Angiotensin I converting enzyme activity in the conscious rat. Expressed as Inhibition of AI pressor response at 2 hr at a dose of 13.3 mg/kg po; set-up: dose 13.3 mg/kg; procedure, shortened: as §2
[15] = molecular target: T1, Angiotensin-converting enzyme (Rattus norvegicus); assay: Compound was tested for plasma inhibition of Angiotensin I converting enzyme activity in the conscious rat. Expressed as Inhibition of AI pressor response at 6 hr at a dose of 13.3 mg/kg po; set-up: dose 13.3 mg/kg; procedure, shortened: as §1
[16] = molecular target: T1, Angiotensin-converting enzyme (Rattus norvegicus); assay: Compound was tested for plasma inhibition of Angiotensin I converting enzyme activity in the conscious rat. Expressed as Inhibition of AI pressor response at 4 hr at a dose of 13.3 mg/kg po; set-up: dose 13.3 mg/kg; procedure, shortened: as §1
[17] = molecular target: T1, Angiotensin-converting enzyme (Rattus norvegicus); assay: Compound was tested for plasma inhibition of ACE activity in the conscious rat. Expressed as Inhibition of AI pressor response at 1 hr at a dose of 12.4 mg/kg po; set-up: dose 12.4 mg/kg; procedure, shortened: as §2
[18] = molecular target: T1, Angiotensin-converting enzyme (Rattus norvegicus); assay: Compound was tested for plasma inhibition of Angiotensin I converting enzyme activity in the conscious rat. Expressed as Inhibition of AI pressor response at 2 hr at a dose of 12.4 mg/kg po; set-up: dose 12.4 mg/kg; procedure, shortened: as §2
[19] = molecular target: T1, Angiotensin-converting enzyme (Rattus norvegicus); assay: Compound was tested for plasma inhibition of Angiotensin I converting enzyme activity in the conscious rat. Expressed as Inhibition of AI pressor response at 4 hr at a dose of 12.4 mg/kg po; set-up: dose 12.4 mg/kg; procedure, shortened: as §2
[20] = molecular target: T1, Angiotensin-converting enzyme (Rattus norvegicus); assay: Compound was tested for plasma inhibition of Angiotensin I converting enzyme activity in the conscious rat. Expressed as Inhibition of AI pressor response at 6 hr at a dose of 12.4 mg/kg po; set-up: dose 12.4 mg/kg; procedure, shortened: as §1

SMILES: C=CCOC(=O)[C@H](Cc1ccc(O)cc1)NC(=O)C1(NC(=O)[C@H](SC(C)=O)C(C)C)CCCC1
inhibition [1]: 59% | inhibition [2]: 67% | inhibition [3]: 75% | inhibition [4]: 68%

SMILES: CCOC(=O)[C@H](Cc1ccc(O)cc1)NC(=O)C1(NC(=O)[C@H](SC(=O)c2ccccn2)C(C)C)CCCC1
inhibition [13]: 10% | inhibition [14]: 11% | inhibition [15]: 12% | inhibition [16]: 8%

SMILES: CCOC(=O)[C@H](Cc1ccc(OCC)cc1)NC(=O)C1(NC(=O)[C@H](SC(C)=O)C(C)C)CCCC1
inhibition [17]: 88% | inhibition [18]: 76% | inhibition [19]: 73% | inhibition [20]: 70%

Further lines, results first:

inhibition [5]: 81% | inhibition [6]: 77% | inhibition [7]: 70% | inhibition [8]: 34%
SMILES: CCOC(=O)[C@H](Cc1ccc(O)cc1)NC(=O)C1(NC(=O)[C@H](SC(=O)COC)C(C)C)CCCC1

inhibition [9]: 71% | inhibition [10]: 39% | inhibition [11]: 47% | inhibition [12]: 56%
SMILES: CCCCOC(=O)[C@H](Cc1ccc(O)cc1)NC(=O)C1(NC(=O)[C@H](SC(=O)CC)C(C)C)CCCC1
